In ChEMBL document CHEMBL1287688 (Bioorg Med Chem, 2010):

Columns and labels:
[1] = biological target: T1, Glutamate NMDA receptor; GRIN1/GRIN2B (Homo sapiens, UniProt Q05586+Q13224); experiment: Displacement of [3H]ifenprodil from human recombinant NR1-1a/NR2B receptor expressed in mouse L(tk-) cells after 120 mins by scintillation counting; assay type: cell-based
[2] = Selectivity ratio of Ki for guinea pig sigma1 receptor to Ki for human recombinant NR1a/NR2B receptor
[3] = Displacement of [3H]di-o-tolylguanidine from sigma2 receptor rat liver membranes after 180 mins scintillation counting; assay type: cell membranes, Membrane
[4] = biological target: Sigma non-opioid intracellular receptor 1 (Cavia porcellus, UniProt Q60492); experiment: Displacement of [3H](+)-pentazocine from sigma1 receptor guinea pig brain after 180 mins scintillation counting
[5] = biological target: T1, Glutamate NMDA receptor; GRIN1/GRIN2B; experiment: Antagonist activity at human recombinant NR1-1a/NR2B receptor expressed in mouse L(tk-) cells assessed as inhibition of (S)-glutamate/glycine-stimulated excitotoxicity treated 30 mins before (S)-glutamate/glycine challenge measured after 4 hrs by LDH release assay; assay type: functional, cell-based
Procedure, shortened: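 L13-E6 mouse L(tk-) cells stably expressing NR1-1a/NR2B; compounds (1 nM-10 µM, in DMSO) preincubated 30 min, then (S)-glutamate plus glycine (10 µM each) added, 4 h further incubation. LDH in supernatant measured; 0% = no agonist with 100 µM ketamine, 100% = glutamate/glycine without ketamine. At least three experiments, six replicates per concentration; IC50 calculated from curves.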

[6] = Half life in rat liver microsomes; assay type: ADME, Microsome
Procedure, shortened: (§1)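 Test article incubated with liver microsomes prepared from mouse, rat and human; half-life determined.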

[7] = biological target: T2, Amine oxidase [flavin-containing] A (Homo sapiens, UniProt P21397); experiment: Displacement of radiolabeled kynuramine from MAO-A at 1 to 3 uM
T2 sequence (P21397 whole entry): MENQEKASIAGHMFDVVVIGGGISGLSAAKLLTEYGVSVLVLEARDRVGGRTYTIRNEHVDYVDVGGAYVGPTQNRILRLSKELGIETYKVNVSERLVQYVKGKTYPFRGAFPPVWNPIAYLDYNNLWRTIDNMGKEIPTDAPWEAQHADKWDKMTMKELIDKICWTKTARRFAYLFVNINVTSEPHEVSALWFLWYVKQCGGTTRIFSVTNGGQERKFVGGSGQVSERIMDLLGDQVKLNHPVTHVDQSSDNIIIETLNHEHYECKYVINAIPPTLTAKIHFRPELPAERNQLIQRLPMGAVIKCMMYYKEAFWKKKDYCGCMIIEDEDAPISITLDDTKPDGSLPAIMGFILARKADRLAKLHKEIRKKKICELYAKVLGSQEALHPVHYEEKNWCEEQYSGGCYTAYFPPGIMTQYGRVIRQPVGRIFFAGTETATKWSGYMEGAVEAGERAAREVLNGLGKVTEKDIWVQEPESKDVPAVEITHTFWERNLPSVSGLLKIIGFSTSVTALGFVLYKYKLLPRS
Procedure, shortened: (§2)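 Broad radioligand competition screen against more than 100 receptors, transporters and enzymes, with test concentrations of 1-3 µM. Targets and radioligands are listed only in supplementary data. hERG IC50 was estimated.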

[8] = biological target: T3, UDP-glucuronosyltransferase 1A1 (Homo sapiens, UniProt P22309); experiment: Displacement of radiolabeled scopoletin from UGT1A1 at 1 to 3 uM; procedure, shortened: as §2
T3 sequence (P22309 whole entry): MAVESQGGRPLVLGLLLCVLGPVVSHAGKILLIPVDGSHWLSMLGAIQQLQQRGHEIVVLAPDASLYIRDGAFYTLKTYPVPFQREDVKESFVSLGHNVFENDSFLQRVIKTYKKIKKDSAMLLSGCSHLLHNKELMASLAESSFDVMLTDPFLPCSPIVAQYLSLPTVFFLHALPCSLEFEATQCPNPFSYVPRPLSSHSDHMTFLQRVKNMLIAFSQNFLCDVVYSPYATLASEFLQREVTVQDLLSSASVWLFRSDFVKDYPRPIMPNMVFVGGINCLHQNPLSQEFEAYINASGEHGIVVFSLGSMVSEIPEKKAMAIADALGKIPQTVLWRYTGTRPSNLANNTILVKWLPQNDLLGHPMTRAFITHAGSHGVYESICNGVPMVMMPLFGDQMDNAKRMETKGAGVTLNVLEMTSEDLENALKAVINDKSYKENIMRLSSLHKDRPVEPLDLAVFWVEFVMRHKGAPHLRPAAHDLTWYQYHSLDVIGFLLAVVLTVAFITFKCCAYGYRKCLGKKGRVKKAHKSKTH

[9] = Half life in human liver microsomes; assay type: ADME, Microsome; procedure, shortened: as §1
[10] = Half life in mouse liver microsomes; assay type: ADME, Microsome; procedure, shortened: as §1
[11] = biological target: T4, Amine oxidase [flavin-containing] B (Homo sapiens, UniProt P27338); experiment: Displacement of radiolabeled kynuramine from MAO-B at 1 to 3 uM; procedure, shortened: as §2
T4 sequence (P27338 whole entry): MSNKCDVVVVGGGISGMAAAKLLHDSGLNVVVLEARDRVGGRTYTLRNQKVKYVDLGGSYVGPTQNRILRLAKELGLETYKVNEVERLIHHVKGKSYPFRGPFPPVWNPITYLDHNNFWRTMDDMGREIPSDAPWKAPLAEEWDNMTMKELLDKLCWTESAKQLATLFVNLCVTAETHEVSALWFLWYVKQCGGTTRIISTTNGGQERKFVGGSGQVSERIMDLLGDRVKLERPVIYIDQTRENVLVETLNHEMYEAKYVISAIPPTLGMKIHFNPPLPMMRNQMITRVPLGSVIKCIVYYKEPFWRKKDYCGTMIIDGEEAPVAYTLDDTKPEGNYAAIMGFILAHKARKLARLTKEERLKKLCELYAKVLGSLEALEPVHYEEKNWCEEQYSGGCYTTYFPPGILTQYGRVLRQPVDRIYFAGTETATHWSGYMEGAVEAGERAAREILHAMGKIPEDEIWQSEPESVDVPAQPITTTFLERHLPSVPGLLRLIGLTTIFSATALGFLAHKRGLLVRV

Mus musculus [12] = experiment: Toxicity in mouse assessed as diarrhea at 100 mg/kg, ip after 30 mins; assay type: organism-based; set-up: dose 100 mg/kg, route intraperitoneal; settings: in vivo, 0.5 h
Procedure, shortened: (§3)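 Mice (Irwin test) received increasing intraperitoneal doses of 1-100 mg/kg body weight. Behaviour was then observed for 24 h.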

Mus musculus [13] = experiment: Toxicity in mouse assessed as unusual reactions at 1 to 100 mg/kg, ip after 24 hrs; assay type: organism-based; set-up: dose 1-100 mg/kg, route intraperitoneal; settings: in vivo; procedure, shortened: as §3

Sigma non-opioid intracellular receptor 1, sequence (Q60492 whole entry): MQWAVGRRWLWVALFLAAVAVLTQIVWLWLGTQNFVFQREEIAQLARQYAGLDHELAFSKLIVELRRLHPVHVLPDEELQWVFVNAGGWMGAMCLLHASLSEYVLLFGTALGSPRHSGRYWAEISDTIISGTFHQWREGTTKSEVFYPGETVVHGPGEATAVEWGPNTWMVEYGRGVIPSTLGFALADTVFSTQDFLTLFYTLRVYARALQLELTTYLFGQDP
T1 sequence (Q13224 whole entry, other chains not shown): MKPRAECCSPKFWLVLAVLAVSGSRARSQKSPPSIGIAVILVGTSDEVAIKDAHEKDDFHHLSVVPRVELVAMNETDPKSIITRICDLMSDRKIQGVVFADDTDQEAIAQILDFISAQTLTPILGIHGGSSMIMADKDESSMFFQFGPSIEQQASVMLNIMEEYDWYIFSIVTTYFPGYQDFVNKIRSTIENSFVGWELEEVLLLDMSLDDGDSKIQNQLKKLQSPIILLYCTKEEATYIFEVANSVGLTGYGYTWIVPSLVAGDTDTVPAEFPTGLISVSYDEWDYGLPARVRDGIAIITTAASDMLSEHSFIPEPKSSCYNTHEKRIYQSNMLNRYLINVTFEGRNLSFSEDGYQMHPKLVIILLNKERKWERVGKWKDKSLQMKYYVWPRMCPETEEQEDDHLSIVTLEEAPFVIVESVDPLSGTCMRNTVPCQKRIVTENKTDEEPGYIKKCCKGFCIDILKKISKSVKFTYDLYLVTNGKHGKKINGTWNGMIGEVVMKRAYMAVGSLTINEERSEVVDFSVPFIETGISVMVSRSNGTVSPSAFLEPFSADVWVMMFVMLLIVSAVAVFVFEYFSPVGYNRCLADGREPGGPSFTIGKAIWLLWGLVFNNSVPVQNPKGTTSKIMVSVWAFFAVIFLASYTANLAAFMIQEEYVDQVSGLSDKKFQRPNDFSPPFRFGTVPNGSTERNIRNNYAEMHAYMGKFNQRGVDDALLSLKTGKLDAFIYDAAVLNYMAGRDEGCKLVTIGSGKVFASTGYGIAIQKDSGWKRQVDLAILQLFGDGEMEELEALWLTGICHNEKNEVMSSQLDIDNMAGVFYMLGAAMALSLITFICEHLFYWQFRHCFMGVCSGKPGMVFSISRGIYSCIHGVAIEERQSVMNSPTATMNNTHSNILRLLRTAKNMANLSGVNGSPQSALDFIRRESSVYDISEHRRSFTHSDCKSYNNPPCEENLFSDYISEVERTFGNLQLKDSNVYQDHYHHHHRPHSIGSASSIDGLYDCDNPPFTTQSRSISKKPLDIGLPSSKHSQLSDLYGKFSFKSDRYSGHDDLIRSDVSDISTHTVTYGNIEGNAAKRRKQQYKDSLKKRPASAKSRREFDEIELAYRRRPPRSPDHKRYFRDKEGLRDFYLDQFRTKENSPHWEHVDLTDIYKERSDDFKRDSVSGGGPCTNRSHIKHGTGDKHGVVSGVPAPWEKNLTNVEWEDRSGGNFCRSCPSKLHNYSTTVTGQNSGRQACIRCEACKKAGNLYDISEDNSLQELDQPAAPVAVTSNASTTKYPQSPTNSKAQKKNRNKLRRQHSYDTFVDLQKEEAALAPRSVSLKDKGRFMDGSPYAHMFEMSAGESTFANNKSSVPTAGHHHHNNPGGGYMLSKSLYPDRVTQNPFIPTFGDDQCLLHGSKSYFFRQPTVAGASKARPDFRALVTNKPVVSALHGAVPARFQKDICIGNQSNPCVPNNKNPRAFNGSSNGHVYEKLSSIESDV

| Ki [1] [nM] | Ki [3] [nM] | Ki [4] [nM] | Compound | other results |
| --- | --- | --- | --- | --- |
| 1310 | 6430 | 604 | OC1CN(Cc2ccc(N3CCCCC3)cc2)CCc2cc(OCc3ccccc3)ccc21 (racemic) | – |
| 644 | > 1000 | > 1000 | CC(C)(C)c1ccc(C(=O)CCCN2CCc3cc(OCc4ccccc4)ccc3C(O)C2)cc1 (racemic) | – |
| 151 | 1050 | 293 | O=C(CCCN1CCc2cc(OCc3ccccc3)ccc2C(O)C1)c1ccc(F)cc1 (racemic) | – |
| 20 | 5.9 | 170 | Oc1ccc2c(c1)CCN(CCCOc1ccccc1)CC2O (racemic) | – |
| 36 | 33 | 1050 | O=C(CCCN1CCc2cc(O)ccc2C(O)C1)c1ccc(F)cc1 (racemic) | – |
| 187 | 1050 | – | OC1CN(CCCCc2ccccc2)CCc2cc(OCc3ccccc3)ccc21 (racemic) | – |
| 93 | 945 | 193 | OC1CN(CCCOc2ccccc2)CCc2cc(OCc3ccccc3)ccc21 (racemic) | – |
| 41 | 653 | – | OC1CN(CCCSc2ccccc2)CCc2cc(OCc3ccccc3)ccc21 (racemic) | – |
| 37 | 3040 | – | O=S(=O)(CCCN1CCc2cc(OCc3ccccc3)ccc2C(O)C1)c1ccccc1 (racemic) | – |
| 661 | > 1000 | > 1000 | COc1ccc(C2(CCCN3CCc4cc(OCc5ccccc5)ccc4C(O)C3)OCC(C)(C)CO2)cc1 (racemic) | – |
| 1420 | > 1000 | > 1000 | CC1(C)COC(CCCN2CCc3cc(OCc4ccccc4)ccc3C(O)C2)(c2ccc(F)cc2)OC1 (racemic) | – |
| 1210 | > 1000 | > 1000 | OC1CN(Cc2cccc(-c3ccccc3)c2)CCc2cc(OCc3ccccc3)ccc21 (racemic) | – |
| 377 | 2960 | > 1000 | CN(Cc1ccccc1)C(=O)CN1CCc2cc(OCc3ccccc3)ccc2C(O)C1 (racemic) | – |
| 1000 | > 1000 | 186 | OC1CN(C2COC(c3ccccc3)OC2)CCc2cc(OCc3ccccc3)ccc21 (racemic) | – |

Further lines, the molecule ahead of its results:

| Compound | Ki [1] [nM] | Ki [3] [nM] | Ki [4] [nM] | other results |
| --- | --- | --- | --- | --- |
| OC1CN([C@H]2CC[C@@H](c3ccccc3)CC2)CCc2cc(OCc3ccccc3)ccc21 (some centres not stated) | 139 | 311 | 10 | Ratio Ki [2]: 14 |
| OC1CN([C@H]2CC[C@H](c3ccccc3)CC2)CCc2cc(OCc3ccccc3)ccc21 (some centres not stated) | 388 | > 1000 | 386 | – |
| COc1ccc2c(c1)CCN(CCCCc1ccccc1)CC2O (configuration not stated) | 5.4 | 554 | – | IC50 [5]: 360 nM |
| COc1ccc(C(=O)CCCN2CCc3cc(OCc4ccccc4)ccc3C(O)C2)cc1 (racemic) | > 1000 | 4500 | > 1000 | – |
| Oc1ccc2c(c1)CCN(CCCCc1ccccc1)CC2O (racemic) | 14 | 18000 | – | half-life [6]: < 3 min; Activity [7]: Not Active; Activity [8]: Not Active; half-life [9]: 21 min; half-life [10]: 28 min; Activity [11]: Not Active; Activity (Mus musculus [12]): Toxic; IC50 [5]: 18.4 nM; Activity (Mus musculus [13]): Non-toxic |
| O=S(=O)(CCCN1CCc2cc(O)ccc2C(O)C1)c1ccccc1 (racemic) | > 1000 | 653 | > 1000 | – |
| CN(Cc1ccccc1)C(=O)CN1CCc2cc(O)ccc2C(O)C1 (racemic) | > 1000 | 1580 | – | – |
| Oc1ccc2c(c1)CCN(C1CCC3(CC1)OCCO3)CC2O (racemic) | > 1000 | 658 | > 1000 | – |
| Oc1ccc2c(c1)CCN([C@H]1CO[C@H](c3ccccc3)OC1)CC2O (mixture of isomers) | > 1000 | > 1000 | > 1000 | – |
| O=C(c1ccccc1)N1CCC(N2CCc3cc(O)ccc3C(O)C2)CC1 (racemic) | 204 | 98 | > 1000 | – |
| Oc1ccc2c(c1)CCN([C@H]1CC[C@@H](c3ccccc3)CC1)CC2O (mixture of isomers) | 3.3 | 8.6 | 123 | IC50 [5]: 12100 nM |
| Oc1ccc2c(c1)CCN([C@H]1CC[C@H](c3ccccc3)CC1)CC2O (mixture of isomers) | 9 | 8.9 | 200 | – |
| CC1(C)COC(CCCN2CCc3cc(OCc4ccccc4)ccc3C(O)C2)(c2ccc(C(C)(C)C)cc2)OC1 (racemic) | > 1000 | 900 | > 1000 | – |
| OC1CN(C2CCC3(CC2)OCCO3)CCc2cc(OCc3ccccc3)ccc21 (racemic) | 1120 | 753 | – | – |
| O=C(c1ccccc1)N1CCC(N2CCc3cc(OCc4ccccc4)ccc3C(O)C2)CC1 (racemic) | > 1000 | > 1000 | > 1000 | – |
| OC(CN1CCC(Cc2ccc(F)cc2)CC1)c1ccc(Cl)cc1 (configuration not stated) [ELIPRODIL] | 13 | – | – | – |
| CC(C(O)c1ccc(O)cc1)N1CCC(Cc2ccccc2)CC1 (configuration not stated) [IFENPRODIL] | – | – | – | half-life [6]: < 1 min; half-life [9]: 5 min; half-life [10]: < 5 min |
